Reference: ChEMBL document CHEMBL1240414, “Synthesis and anticonvulsant activity of new 6-methyl-1-substituted-4,6-diazaspiro[2.4]heptane-5,7-diones” (Eur J Med Chem, 2010)
Calls of active or inactive are those of the source.

Assays:
[1] = test system: Mus musculus; experiment: Anticonvulsant activity in Kunming mouse assessed as protection against maximal electroshock-induced seizures at 100 mg/kg, ip after 0.5 hrs; format: functional, organism-based; design: dose 100 mg/kg
[2] = test system: Mus musculus; experiment: Neurotoxicity in Kunming mouse assessed as minimum motor impairment at 300 mg/kg, ip after 0.5 hrs by rotarod test; format: toxicity, organism-based; design: dose 300 mg/kg, route intraperitoneal; conditions: in vivo
Method in brief: (§1)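 Rotorod neurotoxicity in male Kunming mice (20 ± 2.0 g) given ip doses of 30, 100 or 300 mg/kg as a suspension in 0.5% methylcellulose, one to four mice per dose. Motor impairment was examined at 0.5 h and 4.0 h after injection. Reported as number of animals showing toxicity/number tested.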

[3] = test system: Mus musculus; experiment: Anticonvulsant activity in Kunming mouse assessed as protection against subcutaneous pentylenetetrazole-induced seizures at 30 mg/kg, ip after 0.5 hrs; format: functional, organism-based; design: dose 30 mg/kg
Method in brief: (§2)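 Male Kunming mice (20 ± 2.0 g) received the compound ip as a suspension in 0.5% methylcellulose at 30, 100 or 300 mg/kg, one to four mice per dose. Pentylenetetrazole in 0.9% saline was given sc at 0.5 h and 4.0 h after dosing. Protection meant no threshold seizure (one clonic spasm episode of at least 5 s). Scored as protected/tested.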

[4] = test system: Mus musculus; experiment: Neurotoxicity in Kunming mouse assessed as minimum motor impairment at 30 mg/kg, ip after 0.5 hrs by rotarod test; format: toxicity, organism-based; design: dose 30 mg/kg, route intraperitoneal; conditions: in vivo; method in brief: as §1
[5] = test system: Mus musculus; experiment: Anticonvulsant activity in Kunming mouse assessed as protection against subcutaneous pentylenetetrazole-induced seizures at 100 mg/kg, ip after 4 hrs; format: functional, organism-based; design: dose 100 mg/kg; method in brief: as §2
[6] = test system: Mus musculus; experiment: Anticonvulsant activity in Kunming mouse assessed as protection against subcutaneous pentylenetetrazole-induced seizures at 30 mg/kg, ip after 4 hrs; format: functional, organism-based; design: dose 30 mg/kg; method in brief: as §2
[7] = test system: Mus musculus; experiment: Anticonvulsant activity in Kunming mouse assessed as protection against subcutaneous pentylenetetrazole-induced seizures at 100 mg/kg, ip after 0.5 hrs; format: functional, organism-based; design: dose 100 mg/kg; method in brief: as §2
[8] = test system: Mus musculus; experiment: Neurotoxicity in Kunming mouse assessed as minimum motor impairment at 30 mg/kg, ip after 4 hrs by rotarod test; format: toxicity, organism-based; design: dose 30 mg/kg, route intraperitoneal; conditions: in vivo; method in brief: as §1
[9] = test system: Mus musculus; experiment: Neurotoxicity in Kunming mouse assessed as minimum motor impairment at 100 mg/kg, ip after 4 hrs by rotarod test; format: toxicity, organism-based; design: dose 100 mg/kg, route intraperitoneal; conditions: in vivo; method in brief: as §1
[10] = test system: Mus musculus; experiment: Anticonvulsant activity in Kunming mouse assessed as protection against maximal electroshock-induced seizures at 30 mg/kg, ip after 4 hrs; format: functional, organism-based; design: dose 30 mg/kg
[11] = test system: Mus musculus; experiment: Anticonvulsant activity in Kunming mouse assessed as protection against maximal electroshock-induced seizures at 30 mg/kg, ip after 0.5 hrs; format: functional, organism-based; design: dose 30 mg/kg
[12] = test system: Mus musculus; experiment: Neurotoxicity in Kunming mouse assessed as minimum motor impairment at 100 mg/kg, ip after 0.5 hrs by rotarod test; format: toxicity, organism-based; design: dose 100 mg/kg, route intraperitoneal; conditions: in vivo; method in brief: as §1
[13] = test system: Mus musculus; experiment: Neurotoxicity in Kunming mouse assessed as minimum motor impairment at 300 mg/kg, ip after 4 hrs by rotarod test; format: toxicity, organism-based; design: dose 300 mg/kg, route intraperitoneal; conditions: in vivo; method in brief: as §1
[14] = test system: Mus musculus; experiment: Anticonvulsant activity in Kunming mouse assessed as protection against subcutaneous pentylenetetrazole-induced seizures at 300 mg/kg, ip after 4 hrs; format: functional, organism-based; design: dose 300 mg/kg; method in brief: as §2
[15] = test system: Mus musculus; experiment: Anticonvulsant activity in Kunming mouse assessed as protection against subcutaneous pentylenetetrazole-induced seizures at 300 mg/kg, ip after 0.5 hrs; format: functional, organism-based; design: dose 300 mg/kg; method in brief: as §2
[16] = test system: Mus musculus; experiment: Anticonvulsant activity in Kunming mouse assessed as protection against maximal electroshock-induced seizures at 300 mg/kg, ip after 4 hrs; format: functional, organism-based; design: dose 300 mg/kg
[17] = test system: Mus musculus; experiment: Anticonvulsant activity in Kunming mouse assessed as protection against maximal electroshock-induced seizures at 100 mg/kg, ip after 4 hrs; format: functional, organism-based; design: dose 100 mg/kg

| SMILES | Activity [1] | Activity [2] | Activity [3] | Activity [4] | Activity [5] | Activity [6] | Activity [7] | Activity [8] | Activity [9] | Activity [10] | Activity [11] | Activity [12] | Activity [13] | Activity [14] | Activity [15] | Activity [16] | Activity [17] |
| --- | --- | --- | --- | --- | --- | --- | --- | --- | --- | --- | --- | --- | --- | --- | --- | --- | --- |
| Cc1ccc(C2CC23NC(=O)N(C)C3=O)cc1 (stereo not given) | Active | Toxic | inactive | Non-toxic | inactive | inactive | inactive | Non-toxic | Non-toxic | inactive | Active | Non-toxic | Non-toxic | – | – | – | – |
| CCCC1CC12NC(=O)N(C)C2=O (stereo not given) | Active | Toxic | inactive | Toxic | inactive | inactive | inactive | Non-toxic | Non-toxic | inactive | inactive | Non-toxic | Toxic | inactive | inactive | Active | – |
| CC(C)CC1CC12NC(=O)N(C)C2=O (stereo not given) | Active | Toxic | Active | Toxic | inactive | inactive | inactive | Non-toxic | Non-toxic | inactive | Active | Non-toxic | Non-toxic | inactive | – | – | – |
| CN1C(=O)NC2(CC2c2ccc(Cl)cc2)C1=O (stereo not given) | Active | – | inactive | Non-toxic | inactive | inactive | inactive | Non-toxic | Toxic | inactive | inactive | Toxic | – | inactive | – | – | inactive |
| COc1cc(C2CC23NC(=O)N(C)C3=O)cc(OC)c1OC (stereo not given) | Active | Non-toxic | inactive | Non-toxic | inactive | inactive | inactive | Non-toxic | Non-toxic | inactive | inactive | Non-toxic | Non-toxic | – | – | Active | inactive |
| COc1ccc(C2CC23NC(=O)N(C)C3=O)cc1OC (stereo not given) | Active | – | inactive | Non-toxic | inactive | inactive | inactive | Non-toxic | Non-toxic | inactive | Active | Non-toxic | – | – | – | Active | – |
| COc1ccc(OC)c(C2CC23NC(=O)N(C)C3=O)c1 (stereo not given) | Active | – | inactive | Non-toxic | inactive | inactive | inactive | Non-toxic | Non-toxic | inactive | Active | Non-toxic | – | inactive | inactive | – | – |
| CC(C)C1CC12NC(=O)N(C)C2=O (stereo not given) | Active | Non-toxic | inactive | Non-toxic | inactive | inactive | inactive | Non-toxic | Non-toxic | – | Active | Non-toxic | – | inactive | inactive | Active | – |
